This is an account of results in ChEMBL document CHEMBL1135606, “Synthesis, stability, and antimalarial activity of new hydrolytically stable and water-soluble (+)-deoxoartelinic acid” (J Med Chem, 2002).

Converted amounts (≈) assume the structure as drawn.

The term half-life denotes the time needed for the level to fall by half in the phase considered. Higher therefore signals slow loss.

Data set [1] can be described thus: Half life was reported. The format is ADME. In outline: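 Simulated stomach acid stability: compound at 1 mg/mL in 0.01 N HCl, pH 2.0, sealed, 37 °C. Acetal-type compounds sampled at 0–1400 min; non-acetal-type at 2–14 days. Remaining drug quantified by reverse-phase C-18 HPLC (ammonium acetate/acetonitrile, internal standard). Half-life from pseudo-first-order disappearance.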

The subject of data set [2] is Mus musculus. The data set can be described thus: Percent of infected erythrocytes in Blood schizonticidal activity against Plasmodium chabaudi in mice at a concentration of 10 mg/kg/day on day 5. It is filed as functional. The method in brief: (§1)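 Female BALB/c mice (18–20 g, SPF), groups of five, infected iv on day 1 with 1 × 10^7 P. chabaudi ANKA-infected erythrocytes. Dosing ip began 2 h post-inoculation, once daily for 4 days, at 10 mg/kg/day in 10% DMSO/PBS. On day 5, Giemsa-stained smears; ≥1000 red cells counted; % infected erythrocytes per mouse, compared with controls.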

Data set [3] relates to Mus musculus. The data set can be described thus: In vivo antimalarial activity against Plasmodium chabaudi in mice (Mus musculus) and its survival rate reported. The format is functional.
The subject of data set [4] is Mus musculus. Description: Percent of infected erythrocytes in Blood schizonticidal activity against Plasmodium chabaudi in mice at a concentration of 10 mg/kg/day on day 2. It is filed as functional.
In data set [5] the test system is Plasmodium falciparum. Description: In vitro antimalarial activity against chloroquine-sensitive Plasmodium falciparum 3D7. It is filed as functional. The note with it: read-out: ED50 (the source's name). In outline:
(§2)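 Asexual P. falciparum (3D7 or K1) in A+ erythrocytes, RPMI 1640, 5% hematocrit, 37 °C, 5% CO2. Synchronized ring stages at 1% parasitemia. Triplicate 3-fold dilutions from a final top concentration of 30 µg/mL. 24 h incubation, then [3H]-hypoxanthine (0.1 µCi/well) for a further 24 h. Incorporation read by scintillation counting; ED50 from curve fitting.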

Data set [6] has as its system Mus musculus. The data set can be described thus: Percent of infected erythrocytes in Blood schizonticidal activity against Plasmodium chabaudi in mice at a concentration of 10 mg/kg/day on day 1. It is filed as functional. The method in brief: as §1
Data set [7] concerns Plasmodium falciparum. The data set can be described thus: In vitro antimalarial activity against chloroquine-resistant Plasmodium falciparum K1. It is filed as functional. The note with it: read-out: ED50 (the source's name). The method in brief: as §2
The test system of data set [8] is Mus musculus. Description: In vivo antimalarial activity against Plasmodium chabaudi in mice (Mus musculus) and its survival was reported. The format is functional.
In data set [9] the test system is Mus musculus. The data set can be described thus: Percent of infected erythrocytes in Blood schizonticidal activity against Plasmodium chabaudi in mice at a concentration of 10 mg/kg/day on day 4. The format is functional. In outline:
as §1

Data set [10] concerns Mus musculus. The data set can be described thus: Percent of infected erythrocytes in Blood schizonticidal activity against Plasmodium chabaudi in mice at a concentration of 10 mg/kg/day on day 3. The format is functional.

In data set [1], `CCCC[C@H]1O[C@@H]2O[C@]3(C)CC[C@H]4[C@H](C)CC[C@@H]([C@H]1C)[C@@]24OO3` had a half-life of 187 h.

On to `C[C@H]1[C@@H](CCc2ccc(C(=O)O)cc2)O[C@@H]2O[C@]3(C)CC[C@H]4[C@H](C)CC[C@@H]1[C@@]24OO3`, for which the Infected erythrocytes in [2] worked out at 0.3%; in [4], 0.5%; in [6], 0.5%; in [9], 0.5%; in [10], 2.9%. The same molecule gave a Survival rate in [3] of 100%. The EC50 in [5] came to 1.1 ng/mL (≈ 2.64 nM); in [7], 0.6 ng/mL (≈ 1.44 nM). Moreover, the Survival in [8] is 5. Moreover, the half-life in data set [1] is 259 h.

As for `C[C@@H]1[C@H](OCc2ccc(C(=O)O)cc2)O[C@@H]2O[C@@]3(C)CC[C@@H]4[C@@H](C)CC[C@@H]1[C@]24OO3` [ARTELINIC ACID], the EC50 in data set [5] worked out at 4 ng/mL (≈ 9.56 nM); in [7], 1.4 ng/mL (≈ 3.35 nM). Further, the half-life in data set [1] was 13.1 h.

Turning to `C[C@@H]1CC[C@H]2[C@@H](C)C(=O)O[C@@H]3O[C@@]4(C)CC[C@@H]1[C@]32OO4` [ARTEMISININ], the EC50 came to 2.9 ng/mL (≈ 10.3 nM) in data set [5] and 0.7 ng/mL (≈ 2.48 nM) in data set [7].

As to `CCO[C@H]1O[C@@H]2O[C@@]3(C)CC[C@H]4[C@H](C)CC[C@@H]([C@H]1C)[C@@]24OO3` [ARTEMOTIL], in [3], the Survival rate stood at 60%. Besides, the EC50 stood at 0.2 ng/mL (≈ 0.64 nM) in data set [5] and 0.9 ng/mL (≈ 2.88 nM) in [7]. In data set [8], the Survival was 3. The half-life in data set [1] is 11 h.

`C[C@H]1[C@H](OC(=O)CCC(=O)O)O[C@@H]2O[C@@]3(C)CC[C@H]4[C@H](C)CC[C@@H]1[C@@]24OO3` [ARTESUNATE]: the EC50 came out at 0.2 ng/mL (≈ 0.52 nM) in [5] and 0.6 ng/mL (≈ 1.56 nM) in [7].

With `CCN(CC)CCCC(C)Nc1ccnc2cc(Cl)ccc12` (stereo not drawn) [CHLOROQUINE], the Infected erythrocytes amounted to 81.3% in data set [2]; 71.3% in data set [4]; 65% in [6]; 82.4% in data set [9]; 62.1% in data set [10]. Moreover, the Survival rate in data set [3] came to 0%. Besides, the results for the EC50 in [5] and in [7] were 8 ng/mL (≈ 25 nM) and 220 ng/mL (≈ 688 nM), respectively. The Survival in data set [8] amounted to 0.

On to `C[C@@H]1CC[C@H]2[C@@H](C)CO[C@@H]3O[C@]4(C)CC[C@@H]1[C@]32OO4` [DEOXOARTEMISININ], for which the half-life in [1] is 245 h.
